Measurements collected from several papers.
Each line is one published result; the experiments were not run side by side.
Cell line: NCI-H522
Effect on: cell growth or viability

| SMILES | technique | concentration | time | quantity | value |
| --- | --- | --- | --- | --- | --- |
| O=C1NCCc2[nH]c(-c3ccncc3)cc21 | – | – | – | IC50 | > 10000 nM |
| COc1ccc(C(=O)/C=C/c2ccc3ccccc3c2)cc1S(N)(=O)=O | SRB | 10 µM | – | inhibition | 163% |
| CCc1n(Cc2ccc3ccccc3n2)cc[n+]1Cc1ccc2ccccc2c1 | SRB | – | – | TGI | 986 nM |
| O=C1Nc2ccccc2C1=NNc1nnc2n1N=C(c1ccccc1)CS2 | SRB | 10 µM | – | inhibition | 57% |
| Cc1cc(C)n(C(=S)[S][Au][PH](CCCCCC[PH]([Au][S]C(=S)n2nc(C)cc2C)(c2ccccc2)c2ccccc2)(c2ccccc2)c2ccccc2)n1 | SRB | – | – | GI50 | 1240 nM |
| COc1ccc(C(=O)/C=C/c2cccc(Br)c2)cc1S(N)(=O)=O | SRB | – | 48 h | GI50 | 1600 nM |
| COc1cccc(Oc2ccccc2NC(=O)CNC(=O)c2cccc3ccccc23)c1 | SRB | – | 48 h | GI50 | 178 nM |
| CCCc1n(Cc2ccc3ccccc3n2)cc[n+]1Cc1ccc2ccccc2n1 | SRB | – | – | TGI | 4300 nM |
| COc1ccc(-c2ccc(-c3ccc(C(=N)N)nc3)s2)cc1Cl | SRB | – | – | GI50 | 2100 nM |
| COc1ccc(C(=O)/C=C/c2cccnc2)cc1S(N)(=O)=O | SRB | – | 48 h | GI50 | 10500 nM |
| CCc1n(Cc2ccc3ccccc3n2)cc[n+]1Cc1ccc2ccccc2n1 | SRB | – | – | TGI | 1490 nM |
| COc1ccc(C(=O)/C=C/c2cccc(Cl)c2Cl)cc1S(N)(=O)=O | SRB | 10 µM | – | inhibition | 156% |
| CCCCc1n(Cc2ccc3ccccc3n2)cc[n+]1Cc1ccc2ccccc2n1 | SRB | – | – | TGI | 4190 nM |
| COc1ccc(-c2ccc(-c3ccc(C(=N)N)nc3)s2)cc1 | SRB | – | – | GI50 | 1900 nM |
